pIC50: −log10 of the molar value. Activity calls are given as the source filed them. The rule behind the calls is not given here.

This note sets out measurements from ChEMBL document CHEMBL3392964, “Design, synthesis, and evaluation of novel imidazo[1,2-a][1,3,5]triazines and their derivatives as focal adhesion kinase inhibitors with antitumor activity” (J Med Chem, 2015).

One test concerns U-87MG ATCC. The test is described as follows: Antiinvasive activity in human U87MG cells after 30 mins by boyden chamber assay. The format is functional, cell-based.
A further test deals with Focal adhesion kinase 1 (Homo sapiens, UniProt Q05397). The test is described as follows: Inhibition of FAK phosphorylation at tyrosine 397 in human U87MG cells after 48 hrs by FACEFAK ELISA. The format is cell-based. Particulars: U-87MG ATCC. Summed up:
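Cells in DMEM with 10% FBS, 3 × 10^3 per well, treated 48 h at 0.1, 1 and 10 μM. Fixed in 4% formaldehyde; antibodies to pTyr397-FAK or total FAK, HRP secondary, read at 450 nm. Crystal violet cell count at 595 nm. Phospho-FAK normalised to total FAK and cell number; fold decrease versus control, triplicate readings, three independent experiments.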

The test system of test [1] is MDA-MB-231. Kind of test: Antiproliferative activity against human MDA-MB-231 cells after 48 hrs by WST-1 assay. The format is functional, cell-based. Conditions: MDA-MB-231, 48 h. Summed up: (§1)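 Exponentially growing cells in DMEM/10% FBS seeded at 5 × 10^3 per well, left overnight, then exposed 48 h to compounds diluted from DMSO; WST-1 added for 2 h, absorbance at 450 nm (reference 620 nm); viability as ratio to DMSO controls; three independent experiments, triplicate points; IC50 by nonlinear regression (log inhibitor vs normalized response, variable slope).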
On the technique in general: Tetrazolium assays rely on reduction of a dye to a coloured formazan, in cell work by metabolically active cells.

Test [2] has as its system MDA-MB-231. The test is described as follows: Inhibition of colony formation in human MDA-MB-231 cells after 2 weeks by crystal violet staining-based assay. It counts as functional, cell-based. The method, boiled down:
(§2)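 Seeding: 250 cells per well for HCT-116, 300 for U87MG, MDA-MB-231 and PC-3; incubated overnight, then exposed to a range of concentrations for 2 weeks. Fixed in 4% paraformaldehyde 30 min at room temperature, stained with 0.1% crystal violet. Colonies over 50 cells counted; colony formation rate calculated; IC50 by nonlinear regression.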

In test [3] the test system is U-87 MG. The test is described as follows: Reduction of cell adherence in human U87MG cells at 3 uM after 30 mins by toluidine blue staining-based […]. Details: scale not given: the % may be the effect or the level left. It counts as functional, U-87MG ATCC. The method, boiled down:
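U87-MG cells grown in 10% serum, trypsinised, diluted to 100 000 cells/mL in 10% serum medium, then treated 30 min with compound or DMSO. 20 000 cells per well allowed to attach 1 h. Fixed in 4% paraformaldehyde 30 min, stained with 0.1% toluidine blue in 4% PFA 30 min, washed, OD read at 620 nm for attached cells.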

Test [4] in a line: Cell cycle arrest in human U87MG cells assessed as accumulation at S phase at 3 uM after 24 hrs by propidium iodide staining-based flow cytometry (reference value: 16%). Particulars: U-87MG ATCC. The format is functional. The method, boiled down: (§3)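 Cells plated at 10^5 per well, left overnight, then exposed 24 h to compound or vehicle; stained 15 min at 37 °C with propidium iodide/Triton buffer; DNA content by flow cytometry, phase distribution fitted by Dean–Jett–Fox; HCT-116 at 0.3–0.5 μM, U87-MG at 0.3–3 μM; significance by unpaired Student's t test; one representative experiment.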
For orientation: Flow cytometry measures light scatter and fluorescence of single cells or particles in a stream.

Test [5] can be described thus: Cell cycle arrest in human HCT116 cells assessed as accumulation at G0/G1 phase at 0.5 uM after 24 hrs by propidium iodide staining-based flow cytometry (reference value: 63.8%). Conditions: HCT-116. The format is functional. Summed up:
as §3

Test [6] is described as follows: Antiproliferative activity against human U87MG cells after 48 hrs by WST-1 assay. It counts as functional, cell-based, U-87MG ATCC. Conditions: U-87 MG. Summed up:
as §1

Test [7] in a line: Antiproliferative activity against human HCT116 cells after 48 hrs by WST-1 assay. The format is functional, cell-based. Particulars: HCT-116, 48 h. The method, boiled down:
as §1

Test [8] in a line: (§4) Inhibition of colony formation in human PC3 cells after 2 weeks by crystal violet staining-based assay. It counts as functional, cell-based. Particulars: PC-3, 336 h. The method, boiled down:
as §2

The test system of a further test is PC-3. The description is as §4. It counts as functional, cell-based. The method, boiled down: as §2
The test system of test [9] is U-87 MG. Kind of test: Induction of apoptosis in human U87MG cells assessed as viable cells at 3 uM after 24 hrs by Annexin V-PE/7-AAD staining-based FACS analysis (reference value: 96.7%). The format is functional, U-87MG ATCC. Particulars: read-out: Activity.
The target of test [10] is Insulin receptor (Homo sapiens) (UniProt P06213). The test is described as follows: Inhibition of human recombinant IR using poly[Glu:Tyr] as substrate at 1 uM by [gamma-33P]ATP-based assay. Summed up:
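Radioactive kinase assay with [γ33P]ATP and human recombinant kinase, compound tested at 1 μM.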

The test system of test [11] is U-87 MG. The test is described as follows: Induction of apoptosis in human U87MG cells assessed as necrotic cells at 3 uM after 24 hrs by Annexin V-PE/7-AAD staining-based FACS analysis (reference value: 1.06%). It counts as functional, U-87MG ATCC.
A short description of test [12]: Cell cycle arrest in human HCT116 cells assessed as accumulation at S phase at 0.5 uM after 24 hrs by propidium iodide staining-based flow cytometry (reference value: 17.7%). Conditions: HCT-116. It counts as functional. The method, boiled down:
as §3

In another test the test system is HCT-116. The test is described as follows: Induction of apoptosis in human HCT116 cells assessed as late apoptotic cells at 0.5 uM after 24 hrs by Annexin V-PE/7-AAD staining-based FACS analysis (reference value: 1.22%). It counts as functional.

Insulin receptor (Homo sapiens), sequence (P06213 28-758 limits assumed): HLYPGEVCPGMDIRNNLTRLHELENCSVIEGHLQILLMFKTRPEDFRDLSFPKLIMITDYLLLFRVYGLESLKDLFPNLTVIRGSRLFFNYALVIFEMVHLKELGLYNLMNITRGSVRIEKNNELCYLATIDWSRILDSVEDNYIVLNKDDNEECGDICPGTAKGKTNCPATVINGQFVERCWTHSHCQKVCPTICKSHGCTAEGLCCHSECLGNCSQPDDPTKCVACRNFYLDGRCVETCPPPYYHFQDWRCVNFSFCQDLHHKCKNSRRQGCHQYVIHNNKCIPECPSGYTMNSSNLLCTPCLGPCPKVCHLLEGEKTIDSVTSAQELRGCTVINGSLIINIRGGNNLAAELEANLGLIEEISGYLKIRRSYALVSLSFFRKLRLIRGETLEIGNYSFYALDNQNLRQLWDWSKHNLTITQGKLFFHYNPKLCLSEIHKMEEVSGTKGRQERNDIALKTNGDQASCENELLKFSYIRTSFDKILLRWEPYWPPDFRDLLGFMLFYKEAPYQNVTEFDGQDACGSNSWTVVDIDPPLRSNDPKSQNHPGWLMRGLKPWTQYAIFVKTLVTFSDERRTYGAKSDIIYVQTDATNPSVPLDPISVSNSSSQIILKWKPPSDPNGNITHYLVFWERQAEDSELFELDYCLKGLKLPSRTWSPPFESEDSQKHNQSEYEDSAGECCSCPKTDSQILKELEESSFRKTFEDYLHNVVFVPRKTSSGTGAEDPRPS
Insulin receptor (Homo sapiens), sequence (P06213 763-1382 limits assumed): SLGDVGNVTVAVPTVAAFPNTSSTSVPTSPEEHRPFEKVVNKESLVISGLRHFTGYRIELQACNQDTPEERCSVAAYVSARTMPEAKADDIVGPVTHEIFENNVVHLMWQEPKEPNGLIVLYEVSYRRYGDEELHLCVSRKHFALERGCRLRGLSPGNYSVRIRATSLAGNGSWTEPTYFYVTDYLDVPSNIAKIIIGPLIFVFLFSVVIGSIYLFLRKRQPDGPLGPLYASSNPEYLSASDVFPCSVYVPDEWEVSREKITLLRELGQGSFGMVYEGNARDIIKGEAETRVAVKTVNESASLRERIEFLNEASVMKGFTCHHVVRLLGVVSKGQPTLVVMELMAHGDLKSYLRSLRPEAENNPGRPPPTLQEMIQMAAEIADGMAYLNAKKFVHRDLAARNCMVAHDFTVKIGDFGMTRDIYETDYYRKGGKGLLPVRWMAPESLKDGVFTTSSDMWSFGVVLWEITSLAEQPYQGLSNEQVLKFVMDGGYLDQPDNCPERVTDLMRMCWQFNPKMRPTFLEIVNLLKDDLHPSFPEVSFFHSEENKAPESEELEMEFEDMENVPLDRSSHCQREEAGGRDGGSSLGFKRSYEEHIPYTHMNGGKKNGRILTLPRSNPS
Focal adhesion kinase 1, sequence (Q05397 2-1052 limits assumed): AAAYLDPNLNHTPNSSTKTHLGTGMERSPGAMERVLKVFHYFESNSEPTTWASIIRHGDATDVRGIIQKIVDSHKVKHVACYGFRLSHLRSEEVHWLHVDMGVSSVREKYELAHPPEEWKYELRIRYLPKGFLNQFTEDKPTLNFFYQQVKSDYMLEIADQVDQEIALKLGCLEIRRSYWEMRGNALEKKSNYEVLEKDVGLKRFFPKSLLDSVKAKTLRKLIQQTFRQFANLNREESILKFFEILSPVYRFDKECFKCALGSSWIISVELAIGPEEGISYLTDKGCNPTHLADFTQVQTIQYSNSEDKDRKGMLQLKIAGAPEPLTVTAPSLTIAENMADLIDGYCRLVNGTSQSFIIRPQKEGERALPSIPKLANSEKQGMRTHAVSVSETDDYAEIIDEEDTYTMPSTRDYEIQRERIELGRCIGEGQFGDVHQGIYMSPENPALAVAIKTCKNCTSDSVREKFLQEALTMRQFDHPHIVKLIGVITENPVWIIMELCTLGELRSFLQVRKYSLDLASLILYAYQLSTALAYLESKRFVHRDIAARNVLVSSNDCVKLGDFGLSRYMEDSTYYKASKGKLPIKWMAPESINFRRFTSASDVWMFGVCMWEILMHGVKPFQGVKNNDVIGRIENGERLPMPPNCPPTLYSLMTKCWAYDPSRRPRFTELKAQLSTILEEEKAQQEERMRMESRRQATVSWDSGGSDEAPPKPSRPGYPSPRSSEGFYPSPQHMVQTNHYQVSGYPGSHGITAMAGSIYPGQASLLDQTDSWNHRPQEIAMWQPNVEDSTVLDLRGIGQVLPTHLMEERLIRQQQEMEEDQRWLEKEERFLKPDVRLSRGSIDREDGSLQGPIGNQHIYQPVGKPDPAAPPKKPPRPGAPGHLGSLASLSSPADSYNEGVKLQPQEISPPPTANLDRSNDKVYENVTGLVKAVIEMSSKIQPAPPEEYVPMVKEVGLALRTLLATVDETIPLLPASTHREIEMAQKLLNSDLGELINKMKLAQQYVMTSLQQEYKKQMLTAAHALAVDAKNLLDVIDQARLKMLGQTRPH

`C=COC(=O)NCc1ccc(Nc2nc(Nc3ccccc3C(=O)NC)n3ccnc3n2)cc1`: the Activity entry in the test on U-87MG ATCC is “Dose-dependent effect”; in the test on U-87 MG [3], 50%; in [4] it was 5.08%; in test [5] it was 29.9%; in the test with U-87 MG [11], 0.804%; in [12], 11.6%. The Activity in the test with HCT-116 amounted to 16.1%. Also, the inhibition entry at Focal adhesion kinase 1, in the test with MDA-MB-231 [2] and in the test on PC-3 was “Dose-dependent effect” in each case. Further, the negative logarithm of the IC50 (pIC50) (usually the IC50 on a negative log10 scale, so that one unit is a factor of ten) in the test on MDA-MB-231 [1] was 6.10; in the test with MDA-MB-231 [2] (MDA-MB-231, 336 h), 6.85; in [6], 5.54; in test [7] it was 6.28; in test [8], 6.20. Besides, in the test on U-87 MG [9], the viability at 3 µM was 97.4%. In test [10], the inhibition entry was “inactive”.
